In PubChem BioAssay:
Records with an inconclusive call do not appear. The source made the active and inactive calls.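 How the source made its calls, unless noted: active means RAM network inhibition above 8.4% in each of two replicates, 3 SD over the compound average; inconclusive means above 8.4% inhibition in only one replicate; inactive means 8.4% inhibition or less in each replicate.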

Columns and labels:
[1] = OD615 S. cerevisiae growth inhibition, permissive medium, pilot counter-assay, permissive growth control for S. cerevisiae lifespan shortening project (AID 705;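 active means growth inhibition above 25% in both replicates, a cutoff set 3 SD above the mean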); details: OD615, 24 h, at 10 µM, hits give high values
Method in brief: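 assay system = Saccharomyces cerevisiae strain carrying genetically modified DeaD replicative-lifespan system | medium = SC raffinose/galactose permissive medium | dosing = 10 µM single dose, 0.25% DMSO | schedule = 24 h compound exposure at 30 °C after 4 h pre-growth | measured by = OD at 615 nm | read-out basis = growth inhibition from lowered OD615 after 24 h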

[2] = Restrictive medium S. cerevisiae growth inhibition, OD615, pilot screen of yeast lifespan reduction project, restrictive growth control (AID 706;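 active means growth inhibition above a set limit, 3 SD over mean compound inhibition, in both replicates, cut at about 43% in these data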;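 further: modified DeaD lifespan yeast strain shifted to restrictive glucose medium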); details: OD615, 48 h, at 10 µM, hits give high values
Method in brief: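 Buffer or medium: CSMM-D glucose medium. Material: genetically modified Saccharomyces cerevisiae, DeaD replicative lifespan assay strain. Times: 48 h compound exposure at 30 °C. Measured by: optical density at 615 nm.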

[3] = viability gain of MRP-1-high H69AR cells under doxorubicin, pilot screen, MRP-1 activator project, CellTiter-Glo, duplicate (AID 807;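 active means viability increase at or above a cutoff of the median across tested compounds plus 3 SD, cut at about 8.5% in these data, passing the limit was not always enough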;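 further: compound pretreatment 18-22 h then 72 h combined with doxorubicin; 0% = doxorubicin alone and 100% = vehicle without doxorubicin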); details: H69AR viability with doxorubicin, CellTiter-Glo luminescence; at 10 µM; hits give high values
[4] = growth suppression of beta-catenin knockout HCT116, pilot screen, human colon tumor cells (AID 823;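 active means cell viability at or below a set limit in both duplicate runs, the limit being the all-compound median minus 4 SD, cut at about 23% in these data, passing the limit was not always enough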;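 further: 0% = wells killed by 20 µM Hyamine and 100% = untreated DMSO cell wells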); details: CellTiter-Glo, 60 h, at 10 µM, hits give low values
[5] = growth suppression of PTEN-deleted HCT116, pilot screen, cell-based, HCT116 clonal line, CellTiter-Glo (AID 824;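 active means viability at or below 27.92% in each of two runs, the all-compound median minus 4 SD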;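 further: 0% = 20 µM Hyamine control and 100% = vehicle cell control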); details: 60 h, at 10 µM, hits give low values
[6] = inhibitors of the yeast RAM network, pilot screen, dse1pr::URA3 reporter, 5-FOA selection (AID 869;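 active means inhibition over a set limit, the all-compound mean plus 3 SD, in both replicate runs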;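 further: 0% = DMSO wells with no growth and 100% = 10 µM 1-NA-PP1 with full growth; RAM network block rescues cells from 5-FOA so hits raise OD615 growth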); details: S. cerevisiae dse1pr::URA3 5-FOA growth, OD615, 2 d; at 10 µM; hits give high values; strain carries analog-sensitive mutant Cbk1 kinase
[7] = RAM signaling pathway blockade in yeast – S. cerevisiae, Pdr1DBD-CYC8 efflux-inhibited sensitized strain, primary screen (AID 1298);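 further: 0% = DMSO untreated cells without growth and 100% = 10 µM 1-NA-PP1 full growth; higher means more yeast growth rescued from 5-FOA killing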; details: S. cerevisiae cbk1-as DSE1-URA3 strain, 5-FOA growth OD615, 2 d; at 50 µM; hits give high values

Cc1cc(C)n(CC(=O)n2c3ccccc3c3ccccc32)n1
inactive: growth inhibition [1] 5.86% | growth inhibition [2] -3.37% | viability increase [3] -3.82% | viability [4] 78.2% | viability [5] 91.7% | inhibition [6] 0.155% | RAM network inhibition [7] -1.18%

O=C(Nc1nnc(-c2ccc3c(c2)CCCC3)o1)C1COc2ccccc2O1 (configuration not stated)
inactive: growth inhibition [1] 5.39% | growth inhibition [2] 23% | viability increase [3] -2.7% | viability [4] 44.3% | viability [5] 51.1% | inhibition [6] 0.315% | RAM network inhibition [7] -1.78%

CC(=O)N1CC2(C)CN(C(C)=O)CC(C)(C1)C2=O
inactive: growth inhibition [1] -5.64% | growth inhibition [2] 2.83% | viability increase [3] -0.26% | viability [4] 101% | viability [5] 102% | inhibition [6] 1.9% | RAM network inhibition [7] -0.41%

CCCN(CCC)C(=O)c1ccc2c(c1)N(Cc1ccccc1)C(=O)CS2=O (configuration not stated)
inactive: growth inhibition [1] 2.79% | growth inhibition [2] -7.64% | viability increase [3] -2.62% | viability [4] 88.1% | viability [5] 83.4% | inhibition [6] 0.885% | RAM network inhibition [7] 1.55%

COc1ccc(N(CC(=O)NCc2cccnc2)S(=O)(=O)c2c(C)nn(C)c2C)cc1
inactive: growth inhibition [1] -19.9% | growth inhibition [2] -19.4% | viability increase [3] -1.49% | viability [4] 98.5% | viability [5] 95.2% | inhibition [6] 1.57% | RAM network inhibition [7] 7.6%

COc1cc(C(=O)N2CCN(C(=O)c3ccco3)CC2)cc(OC)c1OC
inactive: growth inhibition [1] -7.33% | growth inhibition [2] -2.3% | viability increase [3] -0.58% | viability [4] 100% | viability [5] 97.5% | inhibition [6] 0.16% | RAM network inhibition [7] 6.85%

CCOC(=O)c1sc2nc(NC(=O)C3CC3)sc2c1C
inactive: growth inhibition [1] -0.51% | growth inhibition [2] -2.08% | viability increase [3] -5.8% | viability [4] 86% | viability [5] 82.2% | inhibition [6] 4.2% | RAM network inhibition [7] 3.96%

COc1ccc(NC2=CC(=O)CC(C)(C)C2)cc1OC
inactive: growth inhibition [1] -5.52% | growth inhibition [2] -8.65% | viability increase [3] -3.58% | viability [4] 96.8% | viability [5] 89.2% | inhibition [6] 0.975% | RAM network inhibition [7] 0.37%

CC(=O)Nc1ccc(S(=O)(=O)N2CCN(c3ccc(C)c(Cl)c3)CC2)cc1
inactive: growth inhibition [1] -14.6% | growth inhibition [2] 6.34% | viability increase [3] 0.47% | viability [4] 98.3% | viability [5] 85.4% | inhibition [6] 1.71% | RAM network inhibition [7] 1.14%

O=C(NC1CCCC1)C(c1ccc(Cl)cc1)N1CCOCC1 (configuration not stated)
inactive: growth inhibition [1] -10.9% | growth inhibition [2] -6.79% | viability increase [3] 1.37% | viability [4] 98.8% | viability [5] 93% | inhibition [6] 1.98% | RAM network inhibition [7] 2.55%

CCOC(=O)c1ccc(Nc2ccc(-c3ccc(OC)c(OC)c3)nn2)cc1
inactive: growth inhibition [1] -6.25% | growth inhibition [2] -20% | viability increase [3] -5.24% | viability [4] 80.8% | viability [5] 77.2% | inhibition [6] 2.08% | RAM network inhibition [7] 3.37%

CCOC(=O)N1CCN(C(=O)c2ccc3c(SCC(=O)O)c4c(nc3c2)CCC4)CC1
inactive: growth inhibition [1] -7.38% | growth inhibition [2] 3.22% | viability increase [3] -1.86% | viability [4] 102% | viability [5] 93% | inhibition [6] 0.9% | RAM network inhibition [7] 2.81%

Cc1c(C(=O)NCc2ccccn2)sc2nc(-c3ccccc3)cn12
inactive: growth inhibition [1] 6.98% | growth inhibition [2] 13.1% | viability increase [3] 0.68% | viability [4] 112% | viability [5] 101% | inhibition [6] 0.91% | RAM network inhibition [7] 0.57%

C=CCSc1nc2ccccc2c(=O)[nH]1
inactive: growth inhibition [1] -16.1% | growth inhibition [2] -8.26% | viability increase [3] -0.8% | viability [4] 105% | viability [5] 95.2% | inhibition [6] 2.91% | RAM network inhibition [7] 0.79%

O=C(Nc1nnc(-c2cccs2)o1)c1cccc(C(F)(F)F)c1
active: viability [4] 15.5% | viability [5] 19.5%
inactive: growth inhibition [1] -14.9% | growth inhibition [2] 7.83% | viability increase [3] -0.12% | inhibition [6] 1.56% | RAM network inhibition [7] 3.02%

CC(=O)c1c(C)nn(C(=O)c2cccs2)c1C
inactive: growth inhibition [1] 1.07% | growth inhibition [2] 5.09% | viability increase [3] -0.49% | viability [4] 91% | viability [5] 106% | inhibition [6] 1.89% | RAM network inhibition [7] -0.62%

O=C(CSc1nccc2ccccc12)N1CCN(c2ccccn2)CC1
inactive: growth inhibition [1] -3.48% | growth inhibition [2] 8.46% | viability increase [3] -2.78% | viability [4] 97.5% | viability [5] 99.8% | inhibition [6] 0.295% | RAM network inhibition [7] -0.26%

Cc1ccc(F)cc1NC(=O)c1c(-c2ccccc2)noc1C
inactive: growth inhibition [1] -10.2% | growth inhibition [2] -26.1% | viability increase [3] -2.01% | viability [4] 78.8% | viability [5] 72.9% | inhibition [6] 0.015% | RAM network inhibition [7] 2.22%

Cn1c(=O)c2c(nc(NCc3ccccc3)n2Cc2ccc(F)cc2)n(C)c1=O
inactive: growth inhibition [1] -2.42% | growth inhibition [2] -16.9% | viability increase [3] -5.47% | viability [4] 65.9% | viability [5] 54.1% | inhibition [6] 2.54% | RAM network inhibition [7] 3.33%

O=C(NCCN1CCCCC1)c1ccc2c(c1)OCCO2
inactive: growth inhibition [1] -9.66% | growth inhibition [2] -10.3% | viability increase [3] -1.4% | viability [4] 102% | viability [5] 99% | inhibition [6] 1.86% | RAM network inhibition [7] 2.64%

Cc1ccc(CCN2CC(C(=O)NCc3cccnc3)CC2=O)cc1 (configuration not stated)
inactive: growth inhibition [1] 6% | growth inhibition [2] 5.13% | viability increase [3] -0.64% | viability [4] 104% | viability [5] 94.5% | inhibition [6] 2.59% | RAM network inhibition [7] -0.99%

Cn1c(Cn2c(=O)sc3ccccc32)nnc1SCC(=O)NC1CCCC1
inactive: growth inhibition [1] -9.37% | growth inhibition [2] -5.96% | viability increase [3] -1.04% | viability [4] 102% | viability [5] 103% | inhibition [6] 0% | RAM network inhibition [7] 3.56%

CCOc1ccc(N(CC(=O)N2CC=C(c3ccccc3)CC2)S(=O)(=O)c2c(C)noc2C)cc1
inactive: growth inhibition [1] -3.46% | growth inhibition [2] -23.9% | viability increase [3] -3.95% | viability [4] 71.1% | viability [5] 64.9% | inhibition [6] 1.11% | RAM network inhibition [7] 0.32%

Cn1c(=O)[nH]c(=O)c2c1nc(N1CCN(c3ccccc3)CC1)n2CCSc1ncccn1
inactive: growth inhibition [1] -4.54% | growth inhibition [2] 7.86% | viability increase [3] -2.82% | viability [4] 93% | viability [5] 82.6% | inhibition [6] 0.42% | RAM network inhibition [7] 4.89%

O=C1c2ccccc2C(O)N1Cc1ccccc1Cl (configuration not stated)
inactive: growth inhibition [1] -1.72% | growth inhibition [2] -0.325% | viability increase [3] -1.74% | viability [4] 93.7% | viability [5] 81.2% | inhibition [6] 2.76% | RAM network inhibition [7] 1.48%

Clc1ccccc1OCCN1CCCCC1
inactive: growth inhibition [1] -14.4% | growth inhibition [2] -20.6% | viability increase [3] 0.57% | viability [4] 85.5% | viability [5] 96.2% | inhibition [6] 0.6% | RAM network inhibition [7] 6.74%

N#Cc1nc(COc2ccccc2F)oc1NCc1ccc(F)cc1
inactive: growth inhibition [1] -5.23% | growth inhibition [2] 6.15% | viability increase [3] -4.08% | viability [4] 92.1% | viability [5] 90.7% | inhibition [6] 0.39% | RAM network inhibition [7] 8.3%

COc1ccc(-c2nc(CS(=O)CC(=O)NCc3cccnc3)c(C)o2)cc1 (configuration not stated)
inactive: growth inhibition [1] 2.57% | growth inhibition [2] -2.7% | viability increase [3] -4.05% | viability [4] 89.3% | viability [5] 92.5% | inhibition [6] 1.14% | RAM network inhibition [7] 1.62%

COc1ccc(-c2nc(CS(=O)CC(=O)NCc3ccco3)c(C)o2)cc1 (configuration not stated)
inactive: growth inhibition [1] -8.38% | growth inhibition [2] 17.3% | viability increase [3] -4.45% | viability [4] 92.5% | viability [5] 100% | inhibition [6] 1.88% | RAM network inhibition [7] 0.58%

COC(=O)c1ccccc1NC(=O)CSc1nc(N)cc(N)n1
inactive: growth inhibition [1] -11.6% | growth inhibition [2] 5.95% | viability increase [3] -2.46% | viability [4] 94.1% | viability [5] 98.3% | inhibition [6] 0.39% | RAM network inhibition [7] -0.05%

Cc1nc(Cc2nnc(SCc3nc(N)nc(Nc4ccccc4C)n3)o2)cs1
inactive: growth inhibition [1] -3.24% | growth inhibition [2] 20.5% | viability increase [3] -1.28% | viability [4] 98.7% | viability [5] 97.5% | inhibition [6] 0.85% | RAM network inhibition [7] 5.96%

Cc1oc(-c2ccc(Cl)cc2)nc1CN1CCCC(C(=O)NCCCN2CCCC2=O)C1 (configuration not stated)
inactive: growth inhibition [1] -14.7% | growth inhibition [2] -21.4% | viability increase [3] -0.61% | viability [4] 63.8% | viability [5] 78.7% | inhibition [6] 1.73% | RAM network inhibition [7] 0.96%

COC(=O)c1cc2c(s1)-c1ccccc1OC2
inactive: growth inhibition [1] -11.1% | growth inhibition [2] 4.14% | viability increase [3] -4.57% | viability [4] 101% | viability [5] 95.7% | inhibition [6] 1.39% | RAM network inhibition [7] 3.14%

CCOc1cccc(C2c3c(oc4ccccc4c3=O)C(=O)N2c2ccccn2)c1 (configuration not stated)
inactive: growth inhibition [1] -1.86% | growth inhibition [2] -9.72% | viability increase [3] -2.2% | viability [4] 95.6% | viability [5] 93.9% | inhibition [6] 0% | RAM network inhibition [7] 2.56%

CCCCCn1c(CNC(C)=O)nc2ccccc21
inactive: growth inhibition [1] -11.1% | growth inhibition [2] -13.2% | viability increase [3] 0.03% | viability [4] 93.5% | viability [5] 97.7% | inhibition [6] 0.54% | RAM network inhibition [7] 7.59%

CC(C)NC(=O)C1CCCN(c2nnc(-n3cccc3)s2)C1 (configuration not stated)
inactive: growth inhibition [1] -0.35% | growth inhibition [2] 14.8% | viability increase [3] -3.11% | viability [4] 108% | viability [5] 97.6% | inhibition [6] -0.455% | RAM network inhibition [7] 0.02%
